Nine compounds from article PMC12246158 (Scientific Reports, 2025) can be followed below.

One assay has as its system L. major promastigotes. As to the kind of experiment: Parasite counting method. The class given is cell-based. Conditions: microscopic counting, 24, 48 and 72 h at 24 °C. The essentials: (§1)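 Promastigotes (L. major MRHO/IR/75/ER; L. tropica MRHO/IR/02/Mash10), grown in RPMI 1640 with 20% heat-inactivated FBS and pen-strep, were seeded at 1 × 10^6/mL in log phase. They were exposed to 3.12–1000 µM test compound (DMSO stock diluted in PBS) for 24, 48 and 72 h at 24 °C. Fixed parasites were counted daily in a Neubauer chamber at 400x. Triplicate; AmB 0.93 µM reference; repeated-measures ANOVA.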

The subject of another assay is L. tropica promastigotes. Kind of assay: Parasite counting method. Conditions: microscopic counting, 24, 48 and 72 h at 24 °C. The class given is cell-based. Summed up:
as §1

In assay [1] the test system is L. major intracellular amastigotes. Kind of assay: Anti-intracellular amastigote activity in J774A.1 macrophages. In kind it is cell-based, L. major (MRHO/IR/75/ER). The conditions noted are these: Leishmania species not given. Summed up: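 SI = CC50/IC50. For amastigotes, J774A.1 cells (10^5/well) were seeded on coverslips for 24 h at 37 °C, 5% CO2, then infected with stationary-phase metacyclic promastigotes (10:1) for 24 h. Test compound 1.32–1000 µM was added for 72 h, then cells were methanol-fixed and Giemsa-stained; amastigotes per 100 macrophages were counted. […] Triplicates.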

With `CNC(=S)NN=Cc1ccc(OC)c(OC)c1` [Compound 5a, 2-(3,4-Dimethoxybenzylidene)-N-methylhydrazine-1-carbothioamide], the “effect on promastigote count (in words)” value in the assay on L. major promastigotes and in the assay with L. tropica promastigotes was “significant reduction in promastigote count” in each case.
With `CNC(=S)NN=Cc1ccc(O)c(OC)c1` [Compound 5b, 2-(4-Hydroxy-3-methoxybenzylidene)-N-methylhydrazine-1-carbothioamide], the “effect on promastigote count (in words)” value in the assay with L. major promastigotes and in the assay with L. tropica promastigotes was “significant reduction in promastigote count” each time.
Turning to `CNC(=S)NN=Cc1ccc(C)cc1` [Compound 5c, N-Methyl-2-(4-methylbenzylidene)hydrazine-1-carbothioamide], the “effect on promastigote count (in words)” value in the assay with L. major promastigotes and in the assay on L. tropica promastigotes was “mild” each time.
In the case of `CNC(=S)NN=Cc1ccc(Br)cc1` [Compound 5e, 2-(4-Bromobenzylidene)-N-methylhydrazine-1-carbothioamide], the “effect on promastigote count (in words)” value with L. major promastigotes and in the assay on L. tropica promastigotes was “significant reduction in promastigote count” throughout.
As for `CNC(=S)NN=Cc1ccc([N+](=O)[O-])cc1` [Compound 5f, 2-(4-Nitrobenzylidene)-N-methylhydrazine-1-carbothioamide], the “effect on promastigote count (in words)” value in the assay with L. major promastigotes and with L. tropica promastigotes was “significant reduction in promastigote count” each time.
`CNC(=S)NN=Cc1ccc(OC)cc1` [Compound 5g, N-Methyl-2-(4-methoxybenzylidene)hydrazine-1-carbothioamide]: the “effect on promastigote count (in words)” value with L. major promastigotes and with L. tropica promastigotes was “significant reduction in promastigote count” throughout.
On to `O=[N+]([O-])NC(=S)NN=Cc1ccc(Br)cc1` [Compound 5j, 2-(4-Bromobenzylidene)-N-nitrohydrazine-1-carbothioamide], for which the “effect on promastigote count (in words)” value in the assay with L. major promastigotes and with L. tropica promastigotes was “mild effect” throughout.
Regarding `S=C(NN=Cc1ccc(Br)cc1)Nc1cccnc1` [Compound 5n, 2-(4-Bromobenzylidene)-N-(pyridin-3-yl)hydrazine-1-carbothioamide], the “reduction of the number of amastigotes toward the untreated negative control” value in assay [1] was 20–25%. Further, the “effect on promastigote count (in words)” value with L. major promastigotes and in the assay with L. tropica promastigotes was “limited activity” each time.
Consider `COc1ccc(C=NNC(=S)Nc2cccnc2)cc1OC` [Compound 5o, 2-(3,4-Dimethoxybenzylidene)-N-(pyridin-3-yl)hydrazine-1-carbothioamide], for which, in assay [1], the “reduction of the number of amastigotes toward the untreated negative control” value is listed as 20–25%. Further, the “effect on promastigote count (in words)” value in the assay on L. major promastigotes and in the assay on L. tropica promastigotes was “limited activity” each time.
